High-throughput results (PubChem BioAssay)
A selection: hits, their analogues and other compounds. The true share with any hit is near 1.6%.
proCasp3 act = activators of human procaspase-3 D3A mutant, primary screen, biochemical, absorbance, PC-3 D3A mutant, single concentration; 330,000 tested, 0.11% active; recombinant procaspase-3 D3A, Ac-DEVD-pNA absorbance 405 nm; Caspase-3 (Homo sapiens), P42574; activation, % at 8.5 µM; AID 463141, 2010;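 active = activation above the mean of all tested compounds plus 3 SD, cut at about 21% in these data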;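 also: 0% = DMSO alone and 100% = DMSO wells spiked with extra 5 µM PC-3 D3A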
Target sequence (P42574 whole entry D9A/D28A/D175A): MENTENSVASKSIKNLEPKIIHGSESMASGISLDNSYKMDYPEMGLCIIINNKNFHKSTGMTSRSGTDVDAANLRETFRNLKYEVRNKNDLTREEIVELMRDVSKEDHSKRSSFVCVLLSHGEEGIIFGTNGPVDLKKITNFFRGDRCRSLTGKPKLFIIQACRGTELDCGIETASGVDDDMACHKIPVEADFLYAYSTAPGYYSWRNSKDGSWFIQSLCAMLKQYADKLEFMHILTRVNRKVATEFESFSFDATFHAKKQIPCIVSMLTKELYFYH
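Assay system – Procaspase-3 D3A mutant, all three cleavage aspartates alanine · Controls – DMSO-only low control, 5 µM PC-3 D3A high control · Schedule – 1 h compound preincubation, 2 h substrate hydrolysis at 25 °C · Signal – 405 nm absorbance of p-nitroaniline, reads at 0 and 120 min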
sPLA2-III inh = human group III sPLA2 inhibitors, primary screen, biochemical, QFRET, BODIPY PC-A2 liposome substrate; QFRET BODIPY PC-A2 liposome hydrolysis, fluorescence; Group 3 secretory phospholipase A2 (Homo sapiens), Q9NZ20; 370,000 tested, 0.56% active; inhibition, % at 12.2 µM;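 active = inhibition above mean plus 3 SD of compounds lying within the high and low control bounds, cut at about 19% in these data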;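 also: 0% = median of test compound wells and 100% = no enzyme DMSO wells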
proCasp7 act = procaspase-7 activators, primary screen, counter-screen for procaspase-3 activator project, biochemical, absorbance, HTS, human. Caspase-7 (Homo sapiens), P55210. recombinant procaspase-7, Ac-DEVD-pNA absorbance 405 nm; D23A/D198A/D206A triple mutant, cannot self-cleave; scale: DMSO 0, 5 µM enzyme 100. activation, % at 8.5 µM. 330,000 tested, 0.093% active;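 active = percent activation above the screen-wide mean plus 3 SD, cut at about 25% in these data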
Target sequence (P55210 whole entry D23A/D198A/D206A): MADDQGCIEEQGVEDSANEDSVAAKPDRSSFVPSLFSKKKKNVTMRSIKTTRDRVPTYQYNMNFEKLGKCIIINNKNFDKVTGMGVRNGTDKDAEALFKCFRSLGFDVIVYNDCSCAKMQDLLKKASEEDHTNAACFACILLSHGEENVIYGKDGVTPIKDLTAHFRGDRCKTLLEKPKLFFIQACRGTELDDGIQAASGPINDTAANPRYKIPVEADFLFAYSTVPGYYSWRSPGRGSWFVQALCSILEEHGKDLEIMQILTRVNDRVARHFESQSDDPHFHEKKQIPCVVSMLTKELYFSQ
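System: Procaspase-7 triple mutant (PC-7 D3A); measure: % activation from two-timepoint absorbance difference, scaled to controls; times: 1 h compound preincubation, 2 h substrate cleavage, 25 °C; also added: Ac-DEVD-pNA substrate, 400 µM as added; measured by: Epi-absorbance of released pNA at 405 nm, two timepoints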
PLCb3 inh = human PLC-beta3 inhibitors, primary screen, biochemical, fluorescence. 1-phosphatidylinositol 4,5-bisphosphate phosphodiesterase beta-3 (Homo sapiens), Q01970. Purified PLC-beta3, fluorogenic substrate. inhibition, % at 12.2 µM. 370,000 tested, 0.18% active. AID 720704, 2013; in the data active = inhibition above about 11%;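 also: 0% = median of compound wells on plate and 100% = full blocker control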
PLC-gamma1 inh = PLC-gamma1 enzyme inhibitors, primary screen, biochemical, fluorescence, purified enzyme | fluorogenic substrate | 370,000 tested, 0.84% active | 1-phosphatidylinositol 4,5-bisphosphate phosphodiesterase gamma-1 (Homo sapiens), P19174 | inhibition, % at 12.2 µM
PLCg1 ctr = PLC-gamma1 enzyme inhibitors, counter-screen for PLC-beta3 inhibitor project, biochemical, fluorescence; purified PLC-gamma1, fluorogenic substrate; shares compounds with PLC-gamma1 inh; inhibition, % at 12.3 µM; AID 743258, 2014; 3,300 tested, 3.1% active
PLCbeta3 conf = PLC-beta3 inhibitor confirmation, biochemical, fluorescence, purified enzyme; AID 743261, 2014; inhibition, % at 12.3 µM; shares compounds with PLC-gamma1 inh; 3,300 tested, 1% active; fluorogenic substrate fluorescence; in the data active = inhibition above about 11%
Numbers without * were called inactive; nt = no result shown. Rule as the data show it, unless noted: active = inhibition above about 9.5%; inactive = the rest.

SMILES | proCasp3 act | sPLA2-III inh | proCasp7 act | PLCb3 inh | PLC-gamma1 inh | PLCg1 ctr | PLCbeta3 conf
CC1(C(=O)Nc2ccc3c(c2)OCCO3)CN(S(C)(=O)=O)CC(=O)N1Cc1cccs1 (stereo unspecified) | nt | 8 | nt | 0 | 4 | nt | nt
COc1ccc(C(CC(=O)N2CCCC2)C(C)C)cc1 (stereo unspecified) | 1 | 3 | -1 | 4 | 2 | nt | nt
COc1ccc([N+](=O)[O-])cc1NC(=S)NC(NC(=O)C(c1ccccc1)c1ccccc1)C(Cl)(Cl)Cl (stereo unspecified) | -9 | 1 | 4 | 8 | 12* | -4 | -1
CCOC(=O)C1C(=O)OC(C)(C)C1C(C)C(=O)c1ccc(C)cc1 (stereo unspecified) | -2 | -1 | -7 | 9 | 9.5* | -2 | -4
Cc1nc2c3cc(F)ccc3n(CCN3CCCCC3)c2s1 | 1 | 9 | 3 | -10 | 9.7* | -6 | 0
O=C(COC(=O)c1ccccc1[N+](=O)[O-])Nc1cc(S(=O)(=O)N2CCOCC2)ccc1N1CCCC1 | -11 | -12 | -4 | -6 | 12* | 2 | 3
CCOc1ccc(N2CC(C(=O)Nc3nnc(Cc4ccc(OC)cc4)s3)CC2=O)cc1 (stereo unspecified) | -4 | -7 | -2 | -2 | 16* | -6 | -4
Cc1cc(C)n(CC(=O)NNC(=O)C2CC(=O)N(Cc3ccccc3Cl)C2)n1 (stereo unspecified) | 2 | -1 | 6 | 0 | 12* | -4 | 1
CN(Cc1ccccc1)C(=O)c1ccc(Nc2nc(C(N)Cc3ccccc3)cs2)nc1 (stereo unspecified) | nt | 2 | nt | -28 | -19 | nt | nt
COc1ccc(C)cc1S(=O)(=O)N(CC(=O)N1CCOCC1)c1cc(C)cc(C)c1 | 2 | 7 | -4 | -2 | 10* | 0 | 2
CCOC(=O)c1sc(NC(=O)CCCCl)nc1C | -8 | -2 | -1 | 5 | 9.8* | -1 | -2
COc1ccccc1Cc1c(-c2ccc(C#N)cc2)nc2ccc(Br)cn12 | nt | -4 | nt | -27 | -19 | nt | nt
CN(CC(=O)Nc1ccc(Cl)cc1)CC(=O)N1CCc2ccccc21 | nt | 3 | nt | 6 | 4 | nt | nt
O=C(c1ccc(F)cc1F)N1CCN(c2ccccn2)CC1 | -5 | -3 | -3 | 4 | -3 | nt | nt
COc1ccc(NC(=O)c2nn(C)cc2[N+](=O)[O-])cc1 | 2 | 6 | 1 | -1 | 2 | nt | nt
OC(CCCN1CCCCC1)(c1ccccc1)c1ccc(C(F)(F)F)cc1 (stereo unspecified) | nt | -1 | nt | 1 | 3 | nt | nt
CC(NC(=O)COC(=O)COc1ccc(C(=O)c2ccccc2)cc1)c1ccccc1 (stereo unspecified) | 0 | -1 | 4 | -8 | -2 | nt | nt
O=C(c1cn(-c2ccccc2)nc1-c1ccccc1)N1CCOCC1 | 6 | 3 | 2 | 2 | 2 | nt | nt
Cc1nccn1CCOc1ccccc1Cl | nt | 3 | nt | 1 | 10* | -6 | -1
O=C(Nc1ccccc1Cl)c1cc(C2CCCN(C(=O)c3cccc(O)c3)C2)on1 (stereo unspecified) | nt | -41 | nt | 6 | 6 | nt | nt
CCOc1ccc(N(CC(=O)NCCc2ccccc2)C(=O)c2csnn2)cc1 | 11 | 14 | 11 | -6 | 11* | 3 | 0
O=C(Nc1cccc(Cl)c1)Nc1cc(S(=O)(=O)N2CCOCC2)ccc1N1CCCC1 | 1 | 9 | -4 | 0 | 11* | -11 | -6
CN(c1ccccc1)S(=O)(=O)c1ccc(NC(=S)NC(=O)C2CC2)cc1 | -10 | 4 | 6 | 6 | 10* | 6 | 5
Cc1ccc(C(=O)NC(=S)NNC(=O)c2ccccc2[N+](=O)[O-])cc1 | 1 | 0 | -12 | 1 | 1 | nt | nt
CC(C)[C@@H](C)/C=C/[C@@H](C)[C@H]1CC[C@@H]2[C@]1(C)CCC1[C@]23C=C[C@]2(C[C@@H](O)CC[C@]12C)N(c1ccc(Br)cn1)O3 (stereo partly specified) | nt | 8 | nt | -6 | 9.9* | -1 | 1
SMILES | proCasp3 act | sPLA2-III inh | proCasp7 act | PLCb3 inh | PLC-gamma1 inh | PLCg1 ctr | PLCbeta3 conf
COc1ccccc1C(=O)NNC(=O)c1ccccc1Br | -5 | 4 | -4 | -6 | 1 | nt | nt
N#C/C(=C/c1cccc([N+](=O)[O-])c1)C(=O)Nc1ccccc1O | 9 | -39 | 0 | -5 | 1 | nt | nt
CCc1cccc2c(N=O)c(O)[nH]c12 | 10 | -48 | -5 | 1 | 11* | -2 | 1
O=C(O)/C=C/C(=O)NCCc1ccccc1 | -13 | 12 | 1 | 4 | 10* | -2 | 2
COC(=O)C[C@@H]1CC[C@H]2[C@@H](COc3ccc(NC(=O)c4ccc(Cl)cc4)cc3C(=O)N2C)O1 | nt | 16 | nt | -51 | 12* | 0 | 2
Cc1ccc(-c2cc(C(=O)NN=Cc3ccc(-c4ccccc4)cc3)[nH]n2)cc1 | nt | 3 | nt | -2 | 0 | nt | nt
COc1ccc(C(C[N+](=O)[O-])c2c(C)[nH]n(-c3ccccc3)c2=O)cc1 (stereo unspecified) | -6 | 11 | 2 | -1 | 10* | 3 | 6
O=C(OC12CCCN(C1)/C(=C/c1cccc(Cl)c1)C2)c1ccc(Cl)cc1 (stereo unspecified) | nt | -4 | nt | -4 | 4 | nt | nt
O=C(Cc1ccccc1)Nc1ccc(N2CCOCC2)cc1N1CCOCC1 | 3 | 9 | 2 | 7 | 15* | -6 | -4
CCC(C)[C@H](NC(=O)C1CCN(C(=O)[C@H](Cc2ccccc2)NS(=O)(=O)c2ccc(C)cc2)CC1)C(=O)O (stereo partly specified) | 5 | 1 | 2 | -5 | 2 | nt | nt
Cc1ccc(C(=O)NCCCN2CCOCC2)cc1S(=O)(=O)N1CCOCC1 | 6 | 0 | -8 | -1 | 10* | -7 | -2
COc1cc(-c2ccc(NC(=O)CN3CCC(C)CC3)c(OC)c2)ccc1NC(=O)CN1CCC(C)CC1 | nt | -3 | nt | 6 | 10* | -5 | -7
COC(=O)c1ccccc1NC(=O)CN(c1ccc(OC)cc1)S(C)(=O)=O | 1 | -16 | 3 | 14* | 4 | -4 | -1
CC(c1ccccc1)n1c(Cn2ncc3ccccc3c2=O)n[nH]c1=S (stereo unspecified) | -8 | 6 | -6 | -56 | 0 | nt | nt
CCc1ccccc1NC(=O)N1CCCC(CCC(=O)N(C)CCc2ccccn2)C1 (stereo unspecified) | 3 | 3 | -6 | 1 | 3 | nt | nt
